Measurements published in ChEMBL document CHEMBL4043300, “2 H-1,2,3-Triazole-Based Dipeptidyl Nitriles: Potent, Selective, and Trypanocidal Rhodesain Inhibitors by Structure-Based Design” (J Med Chem, 2018).
Converted amounts (≈) assume the structure as drawn.

Assays:
[1] = Octanol-water intrinsic distribution co-efficient, log D of the compound at 100 uM at pH 7.4 after 16 to 22 hrs by CAMDIS assay; type: physicochemical
Method in brief: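 Octanol/aqueous buffer (pH 7.4) intrinsic distribution coefficient measured in the CAMDIS carrier-mediated distribution system.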

[2] = Solubility of the compound at pH 6.5 by LYSA; type: physicochemical; details: buffer
Method in brief: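 Lyophilization solubility assay at pH 6.5.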

Rhodesain = Rhodesain (Trypanosoma brucei rhodesiense, UniProt Q95PM0); assay: Inhibition of Trypanosoma brucei rhodesiense rhodesain using Cbz-Phe-Arg-AMC as substrate by fluorimetric method
Method in brief: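 Fluorescence-based assay run at 25 °C in 50 mM sodium acetate pH 5.5 with 5 mM EDTA, 200 mM NaCl and 0.005% Brij35. IC50 values were converted to Ki with the Cheng-Prusoff equation. Values are the average of two measurements, each done in duplicate.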

Procathepsin L = Procathepsin L (Homo sapiens, UniProt P07711); assay: Inhibition of human CatL using Cbz-Phe-Arg-AMC as substrate measured over 30 mins by fluorimetric method
Method in brief: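 Human cathepsin L in a fluorimetric assay in 50 mM Tris pH 6.5, 5 mM EDTA, 200 mM NaCl, 0.005% Brij35 at 25 °C. Ki was calculated from IC50 by Cheng-Prusoff. Value is the average of two measurements, each in duplicate.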

[3] = Selectivity index, ratio of Ki for human CatL to Ki for Trypanosoma brucei rhodesiense rhodesain
Method in brief: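 Ki(hCatL)/Ki(RD). Fluorimetric assays at 25 °C: RD in 50 mM sodium acetate pH 5.5; hCatL in 50 mM Tris pH 6.5; both buffers with 5 mM EDTA, 200 mM NaCl, 0.005% Brij35. Ki derived from IC50 by Cheng-Prusoff. Each value is the mean of two measurements, each done in duplicate.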

[4] = test system: Trypanosoma brucei rhodesiense; assay: Antitrypanosomal activity against bloodstream form of Trypanosoma brucei rhodesiense STIB 900 assessed as parasite growth inhibition after 72 hrs by Alamar blue assay; type: functional; details: STIB 900, 72 h
Method in brief: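 Standard 72 h growth-inhibition assay with STIB 900 bloodstream trypomastigotes and Alamar Blue read-out. Value is the mean of at least 2 measurements.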

L6 = assay: Cytotoxicity against rat L6 cells after 72 hrs by Alamar blue assay; type: cell-based; details: L6, 72 h
Method in brief: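 Rat skeletal myoblast L6 cells in an Alamar Blue growth-inhibition assay. Value is the mean of at least 2 measurements.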

[5] = Intrinsic clearance in human liver microsomes at 2 uM after 30 mins in presence of NADPH by LC-MS/MS method; type: ADME, microsome; details: read-out: CLH
[6] = Intrinsic clearance in mouse liver microsomes at 2 uM after 30 mins in presence of NADPH by LC-MS/MS method; type: ADME, microsome; details: read-out: CLH
[7] = Permeability of the compound after 15 hrs by PAMPA; type: physicochemical; details: read-out: permeability
Cytochrome P450 3A4 = Cytochrome P450 3A4 (Homo sapiens, UniProt P08684); assay: Inhibition of CYP3A4 in human liver microsomes using DBF as substrate by fluorescence assay; type: ADME
Method in brief: (§1)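 Human liver microsomes with CYP-selective substrate metabolism reactions for 2C9, 2D6 and 3A4.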

Cytochrome P450 2D6 = Cytochrome P450 2D6 (Homo sapiens, UniProt P10635); assay: Inhibition of CYP2D6 in human liver microsomes using AMMC as substrate by fluorescence assay; type: ADME; method in brief: as §1
Cytochrome P450 2C9 = Cytochrome P450 2C9 (Homo sapiens, UniProt P11712); assay: Inhibition of CYP2C9 in human liver microsomes using MFC as substrate by fluorescence assay; type: ADME; method in brief: as §1
[8] = Half life in C57BL/6J mouse at 1.3 mg/kg, iv as bolus dose by LC-MS/MS analysis; type: ADME, organism-based; details: in vivo
Method in brief: (§2)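 Mice received intravenous compound in N-methylpyrrolidinone / 40% aqueous hydroxypropyl-γ-cyclodextrin (30/70). Blood was drawn into K₂EDTA at 5 min, 15 min, 30 min, 1, 2, 4 and 8 h, and plasma was separated at 3000 × g for 5 min at 4 °C and stored at -20 °C. Plasma levels were measured by LC–MS/MS, and parameters derived by non-compartmental analysis.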

[9] = Clearance in C57BL/6J mouse at 1.3 mg/kg, iv as bolus dose by LC-MS/MS analysis; type: ADME, organism-based; details: in vivo; method in brief: as §2
[10] = Volume of distribution at steady state in C57BL/6J mouse at 1.3 mg/kg, iv as bolus dose by LC-MS/MS analysis; type: ADME, organism-based; details: in vivo, read-out: Vdss; method in brief: as §2
[11] = Selectivity index, ratio of IC50 for rat L6 cells to IC50 for bloodstream form of Trypanosoma brucei rhodesiense STIB 900; type: toxicity; details: read-out: Ratio IC50
Method in brief: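 Ratio of L-6 rat skeletal myoblast IC50 to T. b. rhodesiense STIB 900 bloodstream trypomastigote IC50, both from Alamar Blue growth-inhibition assays. Each IC50 is the mean of at least 2 measurements.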

[12] = Half life in C57BL/6J mouse at 0.8 mg/kg, iv as bolus dose by LC-MS/MS analysis; type: ADME, organism-based; details: in vivo; method in brief: as §2
[13] = Clearance in C57BL/6J mouse at 0.8 mg/kg, iv as bolus dose by LC-MS/MS analysis; type: ADME, organism-based; details: in vivo; method in brief: as §2
[14] = Volume of distribution at steady state in C57BL/6J mouse at 0.8 mg/kg, iv as bolus dose by LC-MS/MS analysis; type: ADME, organism-based; details: in vivo, read-out: Vdss; method in brief: as §2
[15] = Unbound fraction in human plasma; type: ADME, cell-free
[16] = test system: Trypanosoma brucei rhodesiense; assay: Antitrypanosomal activity against bloodstream form of Trypanosoma brucei rhodesiense STIB 900 infected in NMRI mouse assessed as reduction of parasitemia at 50 mg/kg, po administered for 3 consecutive days starting 1 day post infection measured at 24 hrs post last dose relative to control; type: functional; set-up: scale not given: the % may be the effect or the level left
Method in brief: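 Female mice infected with STIB900 were dosed orally at 50 mg/kg/day on three consecutive days, starting 1 day post-infection. Compound was in 100% DMSO diluted 10-fold in distilled water, given at 0.1 mL/10 g. Tail-blood parasitaemia was measured 24 h after the last dose versus 4 untreated infected controls. Values are means of 2 mice.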

[17] = test system: Trypanosoma brucei rhodesiense; assay: Antitrypanosomal activity against bloodstream form of Trypanosoma brucei rhodesiense STIB 900 assessed as parasite growth inhibition after 2 hrs by Alamar blue assay; type: functional; details: STIB 900, 2 h
Method in brief: (§3)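 Bloodstream STIB 900 trypomastigotes, 1x10⁴ per well, exposed to eleven 3-fold serial dilutions at 37 °C/5% CO₂ for the stated pulse time. Parasites were then pelleted and washed four times, and an aliquot was regrown 72 h drug-free in triplicate plates. Resazurin was added for 2–4 h, fluorescence read at ex 536/em 588 nm, and IC50 taken by linear regression of sigmoidal curves. Melarsoprol served as control.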

[18] = test system: Trypanosoma brucei rhodesiense; assay: Antitrypanosomal activity against bloodstream form of Trypanosoma brucei rhodesiense STIB 900 assessed as parasite growth inhibition after 6 hrs by Alamar blue assay; type: functional; details: STIB 900, 6 h; method in brief: as §3
[19] = test system: Trypanosoma brucei rhodesiense; assay: Antitrypanosomal activity against bloodstream form of Trypanosoma brucei rhodesiense STIB 900 assessed as parasite growth inhibition after 16 hrs by Alamar blue assay; type: functional; details: STIB 900, 16 h; method in brief: as §3
[20] = test system: Trypanosoma brucei rhodesiense; assay: Antitrypanosomal activity against bloodstream form of Trypanosoma brucei rhodesiense STIB 900 assessed as parasite growth inhibition after 24 hrs by Alamar blue assay; type: functional; details: STIB 900, 24 h; method in brief: as §3
[21] = test system: Trypanosoma brucei rhodesiense; assay: Antitrypanosomal activity against bloodstream form of Trypanosoma brucei rhodesiense STIB 900 assessed as parasite growth inhibition after 48 hrs by Alamar blue assay; type: functional; details: STIB 900, 48 h; method in brief: as §3
MDR1 (P-gp) = assay: Efflux ratio of permeability across pig LLC-PK1 cells expressing human MDR1 at 1 uM after 3.5 hrs by LC-MS/MS analysis; type: ADME, cell-based, Sus scrofa
Method in brief: (§4)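 LLC-PK1 monolayers stably transfected with human MDR1 or mouse Mdr1a, grown in Medium 199/10% FCS with colchicine on permeable inserts and used day 4 after seeding. 1 μM compound added apical or basolateral; transport run in both directions in triplicate, 37 °C, 5% CO₂. Donor and receiver sampled at 3.5 h, quantified by LC–MS/MS. Lucifer yellow checked monolayer tightness.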

Mdr1a (P-gp) = assay: Efflux ratio of permeability across pig LLC-PK1 cells expressing mouse Mdr1a at 1 uM after 3.5 hrs by LC-MS/MS analysis; type: ADME, cell-based, Sus scrofa; method in brief: as §4

Cytochrome P450 2C9, sequence (P11712 whole entry): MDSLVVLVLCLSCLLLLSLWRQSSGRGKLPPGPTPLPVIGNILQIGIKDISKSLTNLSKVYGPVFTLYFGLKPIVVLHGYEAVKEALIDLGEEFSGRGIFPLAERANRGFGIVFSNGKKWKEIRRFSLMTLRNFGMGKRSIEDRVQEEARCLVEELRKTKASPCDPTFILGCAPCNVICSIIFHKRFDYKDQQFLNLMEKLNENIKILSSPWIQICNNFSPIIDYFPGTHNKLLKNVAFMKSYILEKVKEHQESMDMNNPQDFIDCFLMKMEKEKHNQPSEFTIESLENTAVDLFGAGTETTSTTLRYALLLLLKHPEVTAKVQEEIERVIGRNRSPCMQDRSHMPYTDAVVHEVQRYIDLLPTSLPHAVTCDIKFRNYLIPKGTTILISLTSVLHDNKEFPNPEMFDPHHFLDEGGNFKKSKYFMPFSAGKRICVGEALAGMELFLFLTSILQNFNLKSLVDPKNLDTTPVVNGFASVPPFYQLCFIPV
Cytochrome P450 2D6, sequence (P10635 whole entry): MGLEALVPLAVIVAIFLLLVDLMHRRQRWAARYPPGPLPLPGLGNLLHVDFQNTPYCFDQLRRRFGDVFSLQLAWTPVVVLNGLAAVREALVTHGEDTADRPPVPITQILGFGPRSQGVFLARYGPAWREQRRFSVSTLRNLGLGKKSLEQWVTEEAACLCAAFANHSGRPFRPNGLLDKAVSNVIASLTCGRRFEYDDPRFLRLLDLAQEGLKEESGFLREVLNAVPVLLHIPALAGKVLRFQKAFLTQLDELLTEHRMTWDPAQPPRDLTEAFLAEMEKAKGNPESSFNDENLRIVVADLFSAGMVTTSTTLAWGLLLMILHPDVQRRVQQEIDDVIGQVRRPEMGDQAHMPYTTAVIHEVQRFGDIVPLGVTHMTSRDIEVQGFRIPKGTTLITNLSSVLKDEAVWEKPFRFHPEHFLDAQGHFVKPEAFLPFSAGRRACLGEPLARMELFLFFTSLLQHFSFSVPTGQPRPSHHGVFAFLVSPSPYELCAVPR
Procathepsin L, sequence (P07711 whole entry): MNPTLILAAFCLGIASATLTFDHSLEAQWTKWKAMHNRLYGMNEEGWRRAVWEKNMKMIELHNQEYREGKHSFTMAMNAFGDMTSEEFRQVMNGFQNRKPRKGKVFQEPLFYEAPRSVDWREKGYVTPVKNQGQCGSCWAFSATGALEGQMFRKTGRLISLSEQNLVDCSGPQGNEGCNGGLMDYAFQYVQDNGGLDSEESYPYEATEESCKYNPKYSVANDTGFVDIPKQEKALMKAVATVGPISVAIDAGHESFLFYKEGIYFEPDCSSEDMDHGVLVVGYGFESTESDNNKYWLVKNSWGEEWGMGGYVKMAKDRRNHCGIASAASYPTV
Cytochrome P450 3A4, sequence (P08684 whole entry): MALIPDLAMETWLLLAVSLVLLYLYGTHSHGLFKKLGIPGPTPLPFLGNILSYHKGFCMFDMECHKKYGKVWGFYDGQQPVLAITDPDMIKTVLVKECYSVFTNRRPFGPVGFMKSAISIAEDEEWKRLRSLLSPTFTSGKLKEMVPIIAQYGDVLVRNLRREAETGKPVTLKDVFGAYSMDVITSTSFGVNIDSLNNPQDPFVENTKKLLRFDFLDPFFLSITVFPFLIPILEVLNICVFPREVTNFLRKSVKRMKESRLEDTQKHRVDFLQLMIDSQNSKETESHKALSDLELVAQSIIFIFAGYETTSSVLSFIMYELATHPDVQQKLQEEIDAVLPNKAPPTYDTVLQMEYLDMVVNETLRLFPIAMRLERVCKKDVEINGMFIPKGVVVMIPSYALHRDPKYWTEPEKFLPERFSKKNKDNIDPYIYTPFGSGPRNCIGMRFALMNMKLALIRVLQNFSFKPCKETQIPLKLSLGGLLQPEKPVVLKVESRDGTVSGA
Rhodesain, sequence (Q95PM0 whole entry): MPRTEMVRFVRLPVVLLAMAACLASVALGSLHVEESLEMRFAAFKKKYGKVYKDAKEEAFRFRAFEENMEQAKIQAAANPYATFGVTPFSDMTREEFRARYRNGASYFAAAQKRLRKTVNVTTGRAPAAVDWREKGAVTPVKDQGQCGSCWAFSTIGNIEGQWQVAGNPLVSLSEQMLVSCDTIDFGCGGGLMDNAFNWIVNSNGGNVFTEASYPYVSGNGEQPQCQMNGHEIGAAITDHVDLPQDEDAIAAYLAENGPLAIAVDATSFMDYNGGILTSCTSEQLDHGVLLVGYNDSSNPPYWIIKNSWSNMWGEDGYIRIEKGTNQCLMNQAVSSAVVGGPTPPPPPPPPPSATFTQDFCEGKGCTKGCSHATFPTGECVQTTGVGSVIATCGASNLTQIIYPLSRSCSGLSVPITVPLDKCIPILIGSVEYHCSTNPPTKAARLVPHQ

Row | SMILES | solubility [2] [µg/mL] | Ki (Rhodesain) [nM] | Ki (Procathepsin L) [nM] | Ratio Ki [3] | IC50 [4] [nM] | IC50 (L6) [nM] | microsomal CLint at 2 µM [5] [µL/min/mg] | microsomal CLint at 2 µM [6] [µL/min/mg] | Papp at 15 h [7] [×10⁻⁶ cm/s] | IC50 (Cytochrome P450 3A4) [nM] | IC50 (Cytochrome P450 2D6) [nM] | IC50 (Cytochrome P450 2C9) [nM] | half-life [8] [h] | clearance [9] [mL/min/kg] | Vd [10] [L/kg] | selectivity ratio [11] | Activity [16] [%] | also measured
1 | CC(C)(C)n1ncc(C(=O)N[C@@H](Cc2ccc(OC(F)(F)F)c(Cl)c2)C(=O)NC2(C#N)CC2)n1 | 0.9 (≈ 1.8 µM) | 31 | 8 | 0.3 | 4 | 7630 | < 10 | 17 | 2.86 | > 50000 | 500 | 5000 | 1.3 | 17 | 1.7 | 1900 | – | logD at 100 µM [1]: 4.87
2 | N#CC1(NC(=O)[C@H](Cc2ccc(OC(F)(F)F)c(Cl)c2)NC(=O)c2cnn(-c3ccc(F)nc3)n2)CC1 | 0.5 (≈ 0.93 µM) | 14 | 143 | 10 | 6 | 6990 | < 10 | < 10 | 0.291 | 47000 | 1000 | 11000 | – | – | – | 1170 | 40.8 | half-life [12]: 1.42 h; clearance [13]: 10.2 mL/min/kg; Vd [14]: 1.2 L/kg; fraction unbound [15]: 0.0148
3 | N#CC1(NC(=O)[C@H](Cc2ccc(Cl)c(Cl)c2)NC(=O)c2cnn(-c3ccc(F)cc3)n2)CC1 | < 0.3 | 2 | 131 | 66 | 7 | 9670 | < 10 | < 10 | 1.07 | > 50000 | 5000 | 4000 | > 6.4 | < 4.6 | < 2.5 | 1390 | 47.2 | –
4 | N#CC1(NC(=O)[C@H](Cc2ccc(OC(F)(F)F)c(Cl)c2)NC(=O)c2cnn(-c3ccc(F)cc3)n2)CC1 | < 0.3 | 7.4 | 266 | 36 | 9 | 18800 | < 10 | < 10 | – | > 50000 | 3000 | 9000 | – | – | – | 2090 | – | IC50 [17]: > 1000 nM; IC50 [18]: > 1000 nM; IC50 [19]: > 1000 nM; IC50 [20]: 450 nM; IC50 [21]: 64 nM; efflux ratio at 3.5 h, 1 µM (MDR1 (P-gp)): 6; efflux ratio at 3.5 h, 1 µM (Mdr1a (P-gp)): 20
